From ChEMBL document CHEMBL3044834, “Novel protoporphyrinogen oxidase inhibitors: 3H-pyrazolo[3,4-d][1,2,3]triazin-4-one derivatives” (J Agric Food Chem, 2008)

Key:
Type in all cases: functional
Digitaria sanguinalis [1] = test: Herbicidal activity against Digitaria sanguinalis (hairy crabgrass) assessed as inhibition of fresh weed plant weight at 93.75 g/ha using post-emergence treatment protocol
How it was run: (§1)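 Test compounds made up as emulsions by dissolving in 100 µL N,N-dimethylformamide, then adding a little Tween 20 and water. For post-emergence, weed seedlings at one leaf and one stem were sprayed at the same rates as the pre-emergence test. Fresh weight was recorded 15 days after treatment and expressed as percent inhibition versus controls. All treatments were run in triplicate.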

[2] = test system: Brassica rapa subsp. oleifera; test: Herbicidal activity against Brassica rapa subsp. oleifera assessed as inhibition of fresh weed plant weight at 375 g/ha using pre-emergence treatment protocol
Amaranthus retroflexus [3] = test: Herbicidal activity against Amaranthus retroflexus assessed as inhibition of fresh weed plant weight at 750 g/ha using pre-emergence treatment protocol; how it was run: as §1
[4] = test system: Brassica rapa subsp. oleifera; test: Herbicidal activity against Brassica rapa subsp. oleifera assessed as inhibition of fresh weed plant weight at 22.5 g/ha using pre-emergence treatment protocol
[5] = test system: Brassica rapa subsp. oleifera; test: Herbicidal activity against Brassica rapa subsp. oleifera assessed as inhibition of fresh weed plant weight at 187.5 g/ha using post-emergence treatment protocol; how it was run: as §1
Amaranthus retroflexus [6] = test: Herbicidal activity against Amaranthus retroflexus assessed as inhibition of fresh weed plant weight at 1500 g/ha using pre-emergence treatment protocol
Digitaria sanguinalis [7] = test: Herbicidal activity against Digitaria sanguinalis (hairy crabgrass) assessed as inhibition of fresh weed plant weight at 187.5 g/ha using post-emergence treatment protocol; how it was run: as §1
Digitaria sanguinalis [8] = test: Herbicidal activity against Digitaria sanguinalis (hairy crabgrass) assessed as inhibition of fresh weed plant weight at 45 g/ha using pre-emergence treatment protocol
Amaranthus retroflexus [9] = test: Herbicidal activity against Amaranthus retroflexus assessed as inhibition of fresh weed plant weight at 45 g/ha using pre-emergence treatment protocol
Amaranthus retroflexus [10] = test: Herbicidal activity against Amaranthus retroflexus assessed as inhibition of fresh weed plant weight at 93.75 g/ha using pre-emergence treatment protocol
Echinochloa crus-galli [11] = test: Herbicidal activity against Echinochloa crus-galli (barnyard grass) assessed as inhibition of fresh weed plant weight at 93.75 g/ha using post-emergence treatment protocol; how it was run: as §1
Digitaria sanguinalis [12] = test: Herbicidal activity against Digitaria sanguinalis (hairy crabgrass) assessed as inhibition of fresh weed plant weight at 375 g/ha using post-emergence treatment protocol; how it was run: as §1
Digitaria sanguinalis [13] = test: Herbicidal activity against Digitaria sanguinalis (hairy crabgrass) assessed as inhibition of fresh weed plant weight at 187.5 g/ha using pre-emergence treatment protocol
Amaranthus retroflexus [14] = test: Herbicidal activity against Amaranthus retroflexus assessed as inhibition of fresh weed plant weight at 375 g/ha using pre-emergence treatment protocol
[15] = test system: Brassica rapa subsp. oleifera; test: Herbicidal activity against Brassica rapa subsp. oleifera assessed as inhibition of fresh weed plant weight at 93.75 g/ha using post-emergence treatment protocol; how it was run: as §1
Echinochloa crus-galli [16] = test: Herbicidal activity against Echinochloa crus-galli (barnyard grass) assessed as inhibition of fresh weed plant weight at 1500 g/ha using post-emergence treatment protocol; how it was run: as §1
Echinochloa crus-galli [17] = test: Herbicidal activity against Echinochloa crus-galli (barnyard grass) assessed as inhibition of fresh weed plant weight at 375 g/ha using pre-emergence treatment protocol; how it was run: as §1
Digitaria sanguinalis [18] = test: Herbicidal activity against Digitaria sanguinalis (hairy crabgrass) assessed as inhibition of fresh weed plant weight at 1500 g/ha using pre-emergence treatment protocol
[19] = test system: Brassica rapa subsp. oleifera; test: Herbicidal activity against Brassica rapa subsp. oleifera assessed as inhibition of fresh weed plant weight at 750 g/ha using pre-emergence treatment protocol
Digitaria sanguinalis [20] = test: Herbicidal activity against Digitaria sanguinalis (hairy crabgrass) assessed as inhibition of fresh weed plant weight at 375 g/ha using pre-emergence treatment protocol
Amaranthus retroflexus [21] = test: Herbicidal activity against Amaranthus retroflexus assessed as inhibition of fresh weed plant weight at 750 g/ha using post-emergence treatment protocol; how it was run: as §1
Echinochloa crus-galli [22] = test: Herbicidal activity against Echinochloa crus-galli (barnyard grass) assessed as inhibition of fresh weed plant weight at 1500 g/ha using pre-emergence treatment protocol
Amaranthus retroflexus [23] = test: Herbicidal activity against Amaranthus retroflexus assessed as inhibition of fresh weed plant weight at 187.5 g/ha using post-emergence treatment protocol; how it was run: as §1
Digitaria sanguinalis [24] = test: Herbicidal activity against Digitaria sanguinalis (hairy crabgrass) assessed as inhibition of fresh weed plant weight at 93.75 g/ha using pre-emergence treatment protocol
[25] = test system: Brassica rapa subsp. oleifera; test: Herbicidal activity against Brassica rapa subsp. oleifera assessed as inhibition of fresh weed plant weight at 93.75 g/ha using pre-emergence treatment protocol
[26] = test system: Brassica rapa subsp. oleifera; test: Herbicidal activity against Brassica rapa subsp. oleifera assessed as inhibition of fresh weed plant weight at 1500 g/ha using pre-emergence treatment protocol
Echinochloa crus-galli [27] = test: Herbicidal activity against Echinochloa crus-galli (barnyard grass) assessed as inhibition of fresh weed plant weight at 750 g/ha using post-emergence treatment protocol; how it was run: as §1
[28] = test system: Brassica rapa subsp. oleifera; test: Herbicidal activity against Brassica rapa subsp. oleifera assessed as inhibition of fresh weed plant weight at 1500 g/ha using post-emergence treatment protocol; how it was run: as §1
Echinochloa crus-galli [29] = test: Herbicidal activity against Echinochloa crus-galli (barnyard grass) assessed as inhibition of fresh weed plant weight at 93.75 g/ha using pre-emergence treatment protocol
Digitaria sanguinalis [30] = test: Herbicidal activity against Digitaria sanguinalis (hairy crabgrass) assessed as inhibition of fresh weed plant weight at 750 g/ha using post-emergence treatment protocol; how it was run: as §1
[31] = test system: Brassica rapa subsp. oleifera; test: Herbicidal activity against Brassica rapa subsp. oleifera assessed as inhibition of fresh weed plant weight at 750 g/ha using post-emergence treatment protocol; how it was run: as §1
Amaranthus retroflexus [32] = test: Herbicidal activity against Amaranthus retroflexus assessed as inhibition of fresh weed plant weight at 187.5 g/ha using pre-emergence treatment protocol
Amaranthus retroflexus [33] = test: Herbicidal activity against Amaranthus retroflexus assessed as inhibition of fresh weed plant weight at 375 g/ha using post-emergence treatment protocol; how it was run: as §1
Digitaria sanguinalis [34] = test: Herbicidal activity against Digitaria sanguinalis (hairy crabgrass) assessed as inhibition of fresh weed plant weight at 22.5 g/ha using pre-emergence treatment protocol
[35] = test system: Brassica rapa subsp. oleifera; test: Herbicidal activity against Brassica rapa subsp. oleifera assessed as inhibition of fresh weed plant weight at 45 g/ha using pre-emergence treatment protocol
Echinochloa crus-galli [36] = test: Herbicidal activity against Echinochloa crus-galli (barnyard grass) assessed as inhibition of fresh weed plant weight at 375 g/ha using post-emergence treatment protocol; how it was run: as §1
Amaranthus retroflexus [37] = test: Herbicidal activity against Amaranthus retroflexus assessed as inhibition of fresh weed plant weight at 22.5 g/ha using pre-emergence treatment protocol
Echinochloa crus-galli [38] = test: Herbicidal activity against Echinochloa crus-galli (barnyard grass) assessed as inhibition of fresh weed plant weight at 187.5 g/ha using pre-emergence treatment protocol; how it was run: as §1
Digitaria sanguinalis [39] = test: Herbicidal activity against Digitaria sanguinalis (hairy crabgrass) assessed as inhibition of fresh weed plant weight at 750 g/ha using pre-emergence treatment protocol
[40] = test system: Brassica rapa subsp. oleifera; test: Herbicidal activity against Brassica rapa subsp. oleifera assessed as inhibition of fresh weed plant weight at 187.5 g/ha using pre-emergence treatment protocol
Amaranthus retroflexus [41] = test: Herbicidal activity against Amaranthus retroflexus assessed as inhibition of fresh weed plant weight at 1500 g/ha using post-emergence treatment protocol; how it was run: as §1
Amaranthus retroflexus [42] = test: Herbicidal activity against Amaranthus retroflexus assessed as inhibition of fresh weed plant weight at 93.75 g/ha using post-emergence treatment protocol; how it was run: as §1
Echinochloa crus-galli [43] = test: Herbicidal activity against Echinochloa crus-galli (barnyard grass) assessed as inhibition of fresh weed plant weight at 187.5 g/ha using post-emergence treatment protocol; how it was run: as §1
[44] = test system: Brassica rapa subsp. oleifera; test: Herbicidal activity against Brassica rapa subsp. oleifera assessed as inhibition of fresh weed plant weight at 375 g/ha using post-emergence treatment protocol; how it was run: as §1
Echinochloa crus-galli [45] = test: Herbicidal activity against Echinochloa crus-galli (barnyard grass) assessed as inhibition of fresh weed plant weight at 750 g/ha using pre-emergence treatment protocol
Echinochloa crus-galli [46] = test: Herbicidal activity against Echinochloa crus-galli (barnyard grass) assessed as inhibition of fresh weed plant weight at 22.5 g/ha using pre-emergence treatment protocol; how it was run: as §1
Digitaria sanguinalis [47] = test: Herbicidal activity against Digitaria sanguinalis (hairy crabgrass) assessed as inhibition of fresh weed plant weight at 1500 g/ha using post-emergence treatment protocol; how it was run: as §1
Echinochloa crus-galli [48] = test: Herbicidal activity against Echinochloa crus-galli (barnyard grass) assessed as inhibition of fresh weed plant weight at 45 g/ha using pre-emergence treatment protocol

## C#CCN1C(=O)COc2cc(F)c(-n3nnc4c(cnn4CC=C)c3=O)cc21
Digitaria sanguinalis [1]
  inhibition at 93.75 g/ha: 0%
[2]
  inhibition at 375 g/ha: 100%
Amaranthus retroflexus [3]
  inhibition at 750 g/ha: 100%
[4]
  inhibition at 22.5 g/ha: 22.3%
[5]
  inhibition at 187.5 g/ha: 72.9%
Amaranthus retroflexus [6]
  inhibition at 1500 g/ha: 100%
Digitaria sanguinalis [7]
  inhibition at 187.5 g/ha: 0%
Digitaria sanguinalis [8]
  inhibition at 45 g/ha: 2.4%
Amaranthus retroflexus [9]
  inhibition at 45 g/ha: 86.2%
Amaranthus retroflexus [10]
  inhibition at 93.75 g/ha: 100%
Echinochloa crus-galli [11]
  inhibition at 93.75 g/ha: 7%
Digitaria sanguinalis [12]
  inhibition at 375 g/ha: 4.2%
Digitaria sanguinalis [13]
  inhibition at 187.5 g/ha: 77.6%
Amaranthus retroflexus [14]
  inhibition at 375 g/ha: 100%
[15]
  inhibition at 93.75 g/ha: 18.5%
Echinochloa crus-galli [16]
  inhibition at 1500 g/ha: 85.2%
Echinochloa crus-galli [17]
  inhibition at 375 g/ha: 97.3%
Digitaria sanguinalis [18]
  inhibition at 1500 g/ha: 100%
[19]
  inhibition at 750 g/ha: 100%
Digitaria sanguinalis [20]
  inhibition at 375 g/ha: 100%
Amaranthus retroflexus [21]
  inhibition at 750 g/ha: 100%
Echinochloa crus-galli [22]
  inhibition at 1500 g/ha: 100%
Amaranthus retroflexus [23]
  inhibition at 187.5 g/ha: 5.8%
Digitaria sanguinalis [24]
  inhibition at 93.75 g/ha: 44.9%
[25]
  inhibition at 93.75 g/ha: 100%
[26]
  inhibition at 1500 g/ha: 100%
Echinochloa crus-galli [27]
  inhibition at 750 g/ha: 51.6%
[28]
  inhibition at 1500 g/ha: 100%
Echinochloa crus-galli [29]
  inhibition at 93.75 g/ha: 53.4%
Digitaria sanguinalis [30]
  inhibition at 750 g/ha: 16.7%
[31]
  inhibition at 750 g/ha: 100%
Amaranthus retroflexus [32]
  inhibition at 187.5 g/ha: 100%
Amaranthus retroflexus [33]
  inhibition at 375 g/ha: 83.5%
Digitaria sanguinalis [34]
  inhibition at 22.5 g/ha: 0%
[35]
  inhibition at 45 g/ha: 66.7%
Echinochloa crus-galli [36]
  inhibition at 375 g/ha: 43.5%
Amaranthus retroflexus [37]
  inhibition at 22.5 g/ha: 76.6%
Echinochloa crus-galli [38]
  inhibition at 187.5 g/ha: 63.7%
Digitaria sanguinalis [39]
  inhibition at 750 g/ha: 100%
[40]
  inhibition at 187.5 g/ha: 100%
Amaranthus retroflexus [41]
  inhibition at 1500 g/ha: 100%
Amaranthus retroflexus [42]
  inhibition at 93.75 g/ha: 0%
Echinochloa crus-galli [43]
  inhibition at 187.5 g/ha: 27.8%
[44]
  inhibition at 375 g/ha: 100%
Echinochloa crus-galli [45]
  inhibition at 750 g/ha: 98.9%
Echinochloa crus-galli [46]
  inhibition at 22.5 g/ha: 25.1%
Digitaria sanguinalis [47]
  inhibition at 1500 g/ha: 32.1%
Echinochloa crus-galli [48]
  inhibition at 45 g/ha: 34%
